Among the data in ChEMBL document CHEMBL1154266, “Synthesis, conformational analysis, and biological evaluation of 19-nor-vitamin D3 analogues with A-ring modifications” (J Med Chem, 2009) are Activity, MTD and Ratio values, retold here.

“And” between values parts separate entries of the source, which are not always exact repeats. Equal values may be shown once.

Data set [1] deals with MCF7. As to the kind of experiment: Antiproliferative activity against human MCF7 cells at EC50 after 72 hrs by [3H]thymidine incorporation assay relative to 1-alpha,25-(OH)2D3. Format: functional. The method, boiled down: (§1)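 MCF-7 breast cancer cells; proliferation read by [³H]thymidine incorporation. Inhibition was scored at 10^-6 M, and the concentration giving half-maximal response was derived. Values are mean ± SD, n = 3.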
A general note: Uptake of a labelled nucleoside into DNA is a usual measure of proliferation.

The target of data set [2] is T1, Vitamin D3 receptor (Sus scrofa) (UniProt A3RGC1).
T1 sequence (whole entry): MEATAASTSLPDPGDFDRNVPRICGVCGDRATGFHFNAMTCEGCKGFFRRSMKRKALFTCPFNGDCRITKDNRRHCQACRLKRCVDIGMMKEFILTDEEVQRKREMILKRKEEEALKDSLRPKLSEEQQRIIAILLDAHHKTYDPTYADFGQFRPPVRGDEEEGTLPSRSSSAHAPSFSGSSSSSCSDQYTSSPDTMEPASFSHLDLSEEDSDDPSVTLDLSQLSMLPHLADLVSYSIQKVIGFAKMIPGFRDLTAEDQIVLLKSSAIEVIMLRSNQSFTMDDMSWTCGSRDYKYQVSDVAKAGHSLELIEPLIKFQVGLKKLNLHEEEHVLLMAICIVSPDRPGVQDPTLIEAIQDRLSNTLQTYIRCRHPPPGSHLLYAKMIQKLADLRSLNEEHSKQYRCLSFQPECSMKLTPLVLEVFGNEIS
As to the kind of experiment: Displacement of [3H]1-alpha,25-(OH)2D3 from VDR in pig intestinal mucosa at EC50 relative to 1-alpha,25-(OH)2D3. Format: tissue-based. In short, it runs like this: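 Binding to vitamin D receptor (VDR), […]. Values are mean ± SD, n = 3.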
For orientation: In a radioligand displacement assay an active substance lowers the binding of a labelled ligand.

For data set [3], the system named is Mus musculus. The data set is described as follows: Toxicity in NMRI mouse assessed as increase in serum calcium level at 0.1 ug/kg, ip daily for 7 consecutive days measured after day 7 by colorimetric assay. Particulars: in vivo, 0.0001 mg/kg. Format: organism-based. The method, boiled down: (§2)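 Mice received a daily injection of compound. The calcemic effect was read as the percent increase in serum calcium levels.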

The nature of data set [4]: Toxicity in ip dosed NMRI mouse assessed as maximum tolerable dose inducing minimal increase in serum calcium level administered daily for 7 consecutive days measured after day 7 by colorimetric assay. Format: organism-based. To be noted: in vivo.
The test system of data set [5] is MCF7. The data set is described as follows: Antiproliferative activity against human MCF7 cells at 1 uM after 72 hrs by [3H]thymidine incorporation assay. Format: functional. In short, it runs like this:
as §1

Data set [6] concerns Mus musculus. As to the kind of experiment: Toxicity in NMRI mouse assessed as increase in serum calcium level at 100 ug/kg, ip daily for 7 consecutive days measured after day 7 by colorimetric assay. It counts as organism-based. Particulars: in vivo, 0.1 mg/kg. In short, it runs like this:
as §2

Data set [7] relates to Mus musculus. As to the kind of experiment: Toxicity in NMRI mouse assessed as induction of calcemic effect at 100 ug/kg, ip daily for 7 consecutive days measured after day 7 by colorimetric assay. Format: organism-based. Particulars: in vivo, 0.1 mg/kg. In short, it runs like this:
as §2

The test system of data set [8] is MCF7. The data set is described as follows: Ratio of 1-alpha,25-(OH)2D3 to compound antiproliferative activity against human MCF7 cells at EC50 after 72 hrs by [3H]thymidine incorporation assay. Format: functional.
Data set [9] has as its system Mus musculus. The data set is described as follows: Toxicity in NMRI mouse assessed as induction of calcemic effect at 40 ug/kg, ip daily for 7 consecutive days measured after day 7 by colorimetric assay. It counts as organism-based. To be noted: in vivo, 0.04 mg/kg. The method, boiled down: as §2
Data set [10] deals with T1, Vitamin D3 receptor (Sus scrofa). As to the kind of experiment: Ratio of 1-alpha,25-(OH)2D3 to compound affinity for binding to VDR in pig intestinal mucosa.
Data set [11] concerns Mus musculus. As to the kind of experiment: Toxicity in NMRI mouse assessed as induction of calcemic effect at 20 ug/kg, ip daily for 7 consecutive days measured after day 7 by colorimetric assay. Format: organism-based. To be noted: in vivo, 0.02 mg/kg. The method, boiled down:
as §2

Take `C[C@H](CCCC(C)(C)O)[C@H]1CC[C@H]2/C(=C/C=C3/C[C@@H](O)[C@H](O)[C@@H](O)C3)CCC[C@]12C`: the Activity came out at 5% in the data set with MCF7 [1] and 0.4% in [2].

By MTD is commonly meant the largest dose that counted as tolerated. On to `C=C1/C(=C\C=C2/CCC[C@]3(C)[C@@H]([C@H](C)CCCC(C)(C)O)CC[C@@H]23)C[C@@H](O)C[C@@H]1O` [CALCITRIOL], for which the Activity in the data set on Mus musculus [3] came out at 27%. For the same compound, the MTD at 7 days in data set [4] is 0.0001 mg/kg/day.

As for `C[C@H](CCCC(C)(C)O)[C@H]1CC[C@H]2/C(=C/C=C3\C[C@@H](O)[C@H](O)[C@@H](O)C3)CCC[C@]12C`, the Activity (with MCF7 [1]; in data set [2]) was 5% in each case.

Take `C[C@H](CCCC(C)(C)O)[C@H]1CC[C@H]2/C(=C/C=C3C[C@@H](O)C(O)[C@H](O)C3)CCC[C@]12C` (stereo not given in full) [listing 1 of 2 here]: in the data set on MCF7 [1], the Activity came to 5%.

As to `[H][C@@]12CC[C@]([H])([C@H](C)CCCC(C)(C)O)[C@@]1(C)CCC/C2=C\C=C1\C[C@@H](O)[C@H](O)[C@H](O)C1` (stereo not given in full), the Activity in the data set with MCF7 [5] is on record as 60%; with MCF7 [1], 20%; in the data set with Mus musculus [6] it was 13%; in the data set on Mus musculus [7], “Non-toxic”. In addition, the Ratio in the data set on MCF7 [8] came to 5.

For the compound `C[C@H](CCCC(C)(C)O)[C@H]1CC[C@H]2/C(=C/C=C3/C[C@@H](O)[C@@H]4O[C@@H]4C3)CCC[C@]12C`, the Activity result in the data set on Mus musculus [9] was “Non-toxic”; in the data set with MCF7 [1] it was 1%; in [2] it was 0.4%.

On to `C[C@H](CCCC(C)(C)O)[C@H]1CC[C@H]2/C(=C/C=C3C[C@@H](O)C(O)[C@H](O)C3)CCC[C@]12C` (stereo not given in full) [listing 2 of 2 here], for which, in data set [10], the Ratio is 5 and 10. Moreover, the Activity in data set [2] is 20% and 10%.

Turning to `C[C@H](CCCC(C)(C)O)[C@H]1CC[C@H]2/C(=C/C=C3\C[C@@H](O)[C@@H]4O[C@@H]4C3)CCC[C@]12C`, the results for the Activity (in the data set with MCF7 [1]; in the data set with Mus musculus [11]; in data set [2]) were 16%, “Non-toxic” and 25%, respectively.
